Source: ChEMBL document CHEMBL3244063, “Pharmacology on rat ileum of certain 2-substituted 3-(dimethylamino)-5,6-dimethoxyindenes related to 5,6-(methylenedioxy)indene calcium antagonists” (1978)
Active and inactive are the calls of the source. The calls are words filed in the database; no cut-off is given here.

How the values were obtained:
[1] = species on record: Rattus norvegicus; assay: Antagonist activity at calcium channel in albino rat ileum assessed as inhibition of acetylcholine-induced spasmogenic action by measuring contraction of ileum at 10^-5 acetylcholine induction (reference value: 80 +/- 5%); assay type: tissue-based; set-up: scale not given: the % may be the effect or the level left
[2] = species on record: Rattus norvegicus; assay: Antagonist activity at calcium channel in albino rat ileum assessed as inhibition of PGF-2alpha-induced spasmogenic action by measuring contraction of ileum at 10^-3 M preincubated for 3 mins followed by PGF-2alpha induction (reference value: 76 +/- 4%); assay type: tissue-based; set-up: scale not given: the % may be the effect or the level left
[3] = species on record: Rattus norvegicus; assay: Antagonist activity at calcium channel in albino rat ileum assessed as inhibition of acetylcholine-induced spasmogenic action by measuring contraction of ileum at 10^-6 acetylcholine induction (reference value: 80 +/- 5%); assay type: tissue-based; set-up: scale not given: the % may be the effect or the level left
[4] = species on record: Rattus norvegicus; assay: Antagonist activity at calcium channel in albino rat ileum assessed as inhibition of acetylcholine-induced spasmogenic action by measuring contraction of ileum at 10^-4 acetylcholine induction (reference value: 80 +/- 5%); assay type: tissue-based; set-up: scale not given: the % may be the effect or the level left
[5] = species on record: Rattus norvegicus; assay: Antagonist activity at calcium channel in albino rat ileum assessed as inhibition of acetylcholine-induced spasmogenic action by measuring contraction of ileum at 10^-3 acetylcholine induction (reference value: 80 +/- 5%); assay type: tissue-based; set-up: scale not given: the % may be the effect or the level left
[6] = species on record: Rattus norvegicus; assay: Agonist activity at calcium channel in albino rat ileum assessed as induction of spasmogenic action by measuring contraction of ileum at 10^-4 M measured for 3 mins relative to acetylcholine; assay type: tissue-based
In short: (§1)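 Isolated rat ileum strips in an organ bath, with a separate strip for each compound and concentration. A control contraction to PGF2α (3 × 10⁻⁷ M bath) or acetylcholine (10⁻⁶ M bath) is recorded, and the bath is washed three times. Contraction during the 3-min test-compound incubation, before spasmogen is added, is expressed as percent of the control spasmogen response. Mean ± SEM of four experiments.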

[7] = species on record: Rattus norvegicus; assay: Antagonist activity at calcium channel in albino rat ileum assessed as inhibition of PGF-2alpha-induced spasmogenic action by measuring contraction of ileum at 10^-5 M preincubated for 3 mins followed by PGF-2alpha induction (reference value: 76 +/- 4%); assay type: tissue-based; set-up: scale not given: the % may be the effect or the level left
[8] = species on record: Rattus norvegicus; assay: Antagonist activity at calcium channel in albino rat ileum assessed as inhibition of PGF-2alpha-induced spasmogenic action by measuring contraction of ileum at 10^-4 M preincubated for 3 mins followed by PGF-2alpha induction (reference value: 76 +/- 4%); assay type: tissue-based; set-up: scale not given: the % may be the effect or the level left
[9] = species on record: Rattus norvegicus; assay: Antagonist activity at calcium channel in albino rat ileum assessed as inhibition of PGF-2alpha-induced spasmogenic action by measuring contraction of ileum at 10^-6 M preincubated for 3 mins followed by PGF-2alpha induction (reference value: 76 +/- 4%); assay type: tissue-based; set-up: scale not given: the % may be the effect or the level left
[10] = species on record: Rattus norvegicus; assay: Agonist activity at calcium channel in albino rat ileum assessed as induction of spasmogenic action by measuring contraction of ileum at 10^-3 M measured for 3 mins relative to acetylcholine; assay type: tissue-based; in short: as §1
[11] = species on record: Rattus norvegicus; assay: Agonist activity at calcium channel in albino rat ileum assessed as induction of spasmogenic action by measuring contraction of ileum at 10^-6 to 10^-5 M measured for 3 mins; assay type: tissue-based; in short: as §1
[12] = species on record: Rattus norvegicus; assay: Agonist activity at calcium channel in albino rat ileum assessed as induction of spasmogenic action by measuring contraction of ileum at 10^-4 M measured for 3 mins relative to PGF-2alpha; assay type: tissue-based; in short: as §1
[13] = species on record: Rattus norvegicus; assay: Agonist activity at calcium channel in albino rat ileum assessed as induction of spasmogenic action by measuring contraction of ileum at 10^-3 M measured for 3 mins relative to PGF-2alpha; assay type: tissue-based; in short: as §1
[14] = system: Heart; assay: Positive inotropic activity in perfused rabbit heart assessed as increase in force of contraction at 10^-6 M relative to control; assay type: functional, Oryctolagus cuniculus

| SMILES | Activity [1] | Activity [2] | Activity [3] | Activity [4] | Activity [5] | Activity [6] | Activity [7] | Activity [8] | Activity [9] | Activity [10] | Activity [11] | Activity [12] | Activity [13] | Activity [14] |
| --- | --- | --- | --- | --- | --- | --- | --- | --- | --- | --- | --- | --- | --- | --- |
| CCCCC1=Cc2cc(OC)c(OC)cc2C1N(C)C (stereo not drawn) | 108% | 65.2% | 104% | 78.6% | 64.3% | 25.3% | 91.1% | 60.5% | 101% | 46.7% | inactive | 37.1% | 58.1% |  |
| CCC1=Cc2cc(OC)c(OC)cc2C1N(C)C (stereo not drawn) | 105% | 62% | 105% | 91.5% | 51.3% | 28.9% | 108% | 110% | 98.7% | 45.3% | inactive | 74.7% | 77.3% |  |
| CCCC1=Cc2cc3c(cc2C1N(C)C)OCO3.Cl (stereo not drawn) |  |  |  |  |  |  |  |  |  |  |  |  |  | 36% |
| COc1cc2c(cc1OC)C(N(C)C)C(C)=C2 (stereo not drawn) | 113% | 124% | 113% | 94.4% | 64% | 20.6% | 108% | 113% | 111% | 49.5% | inactive | 59.8% | 119% |  |
| CCCC1=Cc2cc(OC)c(OC)cc2C1N(C)C (stereo not drawn) | 110% | 49.1% | 104% | 96.6% | 56.7% | 42.7% | 99.3% | 99.7% | 104% | 43.6% | inactive | 80.7% | 61.7% |  |
